Measured values as given in ChEMBL document CHEMBL1138579, “Synthesis of alkenyldiarylmethanes (ADAMs) containing benzo[d]isoxazole and oxazolidin-2-one rings, a new series of potent non-nucleoside HIV-1 reverse transcriptase inhibitors” (Eur J Med Chem, 2009).

biological target: Human immunodeficiency virus type 1 reverse transcriptase (Human immunodeficiency virus 1, UniProt Q72547); assay: Inhibition of HIV1 recombinant reverse transcriptase assessed as incorporation of [32P]GTP into poly(rC).oligo(dG) (rCdG) homopolymer template primer
In short: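 Purified recombinant HIV-1 RT, p66/51 heterodimer. Activity followed by [32P]GTP incorporation into poly(rC)·oligo(dG) homopolymer template-primer. IC50 taken as the mean of at least two separate experiments.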

Question: Which IC50 does the source give for `COc1noc2c(C)cc(/C(=C\CCN3CCOC3=O)c3cccc(C#N)c3)cc12` here?
Answer: 39.2 µM

Question: For `COC(=O)c1cc(/C(=C\CCN2CCOC2=O)c2cc(C)c3onc(OC)c3c2)cc(C)c1OC`, which IC50 is on record?
Answer: 0.63 µM

Question: Which IC50 does the source give for `COC(=O)c1cc(/C(=C/CCN2CCOC2=O)c2cc(C)c3onc(OC)c3c2)cc(C)c1OC` here?
Answer: 18.2 µM

Question: For `COC(=O)c1cc(/C(=C/CCN2CCOC2=O)c2cc(C)c3onc(OC)c3c2)cc(Cl)c1OC`, which IC50 is on record?
Answer: 5.88 µM

Question: For `COC(=O)CCC/C=C(/c1cc(C)c2onc(OC)c2c1)c1cc(C)c2oc(=O)n(C)c2c1`, which IC50 is on record?
Answer: 0.25 µM

Question: For `COc1noc2c(C)cc(/C(=C\CCN3CCOC3=O)c3cc(C)c4oc(=O)n(C)c4c3)cc12`, which IC50 is on record?
Answer: 3.6 µM

Question: With `COc1noc2c(C)cc(C(=CCCN3CCOC3=O)c3cc(C)c4onc(OC)c4c3)cc12` as the compound, how does the IC50 read?
Answer: 0.93 µM

system: not listed separately; assay: Cytotoxicity against human MT4 cells by MTT assay; type: cell-based

Question: Which CC50 does the source give for `Cc1ccnc2c1NC(=O)c1cccnc1N2C1CC1` [NEVIRAPINE] here?
Answer: > 200 µM
